Results on 14 compounds are retold here after ChEMBL document CHEMBL3763107, “Anti-inflammatory neolignans from the roots of Magnolia officinalis” (Bioorg Med Chem, 2016).

Common to all, as to format: functional, cell-based
A short description of experiment [1]: (§1) Antiinflammatory activity in human neutrophils assessed as inhibition of FMLP/CB-induced superoxide anion generation by measuring superoxide dismutase-inhibitable reduction of ferricytochrome c by spectrophotometric analysis. Particulars: Neutrophil. An outline of the steps:
(§2)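 Dextran/Ficoll-purified human neutrophils (6 × 10^5 cells/mL) with ferricytochrome c and 1 mM Ca2+, 2 min at 37 °C. Primed with 1 µg/mL cytochalasin B, then 100 nM FMLP. A550 monitored continuously with stirring. Superoxide taken as the SOD (100 U/mL)-inhibitable reduction using ε 21.1/mM/10 mm. IC50 from mean of n = 3.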

In experiment [2] the test system is Neutrophil. Described as §1. Put shortly:
as §2

Experiment [3] can be described thus: (§3) Antiinflammatory activity in human neutrophils assessed as inhibition of FMLP/CB-induced elastase release using MeO-Suc-Ala-Ala-Pro-Val-p-nitroanilide as substrate incubated for 5 mins by spectrophotometric analysis. Conditions: Neutrophil. An outline of the steps:
(§4)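 Neutrophils from healthy donor blood, isolated by dextran sedimentation, Ficoll gradient and hypotonic lysis, kept in Ca2+-free HBSS pH 7.4 at 4 °C. Cells at 6 × 10^5/mL with 100 µM substrate, 2 min at 37 °C, then drug or 0.1% DMSO vehicle for 5 min. Activated with 100 nM FMLP + 0.5 µg/mL CB. A405 followed continuously; % of drug-free activated control; IC50 from mean of n = 3.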

Experiment [4] relates to Neutrophil. The experiment is described as §3. Put shortly: as §4
Experiment [5] concerns Neutrophil. In words: Induction of ferricytochrome c reduction in human neutrophils by spectrophotometric analysis.
For experiment [6], the system named is Neutrophil. Nature of the experiment: Induction of FMLP/CB-mediated superoxide anion generation in human neutrophils by measuring superoxide dismutase-inhibitable reduction of ferricytochrome c by spectrophotometric analysis.
Experiment [7] has as its system Neutrophil. In words: Induction of superoxide anion generation in human neutrophils by spectrophotometric analysis.

Usually IC50 stands for the concentration needed to halve the response being measured.

Each structure is given as a SMILES string. Active and inactive are the calls of the source. The calls are words filed in the database; no cut-off is given here.

Consider `C=CCc1ccc(O)c(-c2cc(CC=C)cc([C@H]3C[C@](C)(O)CC[C@@H]3C(C)C)c2O)c1`, for which the values for the half-inhibitory concentration (IC50) in experiment [1] and in experiment [3] were 8.16 µM and 3.56 µM, respectively. In addition, the inhibition entry with Neutrophil [2] and with Neutrophil [4] was “Dose-dependent effect” in each case.

With `C=CCc1ccc(Oc2cc(CC=C)c3c(c2O)O[C@@]2(C)CC[C@@H](C(C)C)[C@@H]3C2)cc1`, the IC50 turned out to be 3.54 µM in experiment [1] and 3.67 µM in experiment [3]. The inhibition result in the experiment on Neutrophil [2] and in the experiment with Neutrophil [4] was “Dose-dependent effect” each time.

As for `C=CCc1ccc(Oc2cc(CC=C)cc(O)c2O)cc1` [OBOVATOR], the concentration for half-maximal inhibition (IC50) in experiment [3] was 3.3 µM. The inhibition result in the experiment on Neutrophil [4] is “Dose-dependent effect”. Moreover, the outcome in the experiment on Neutrophil [5] was Active.

Regarding `C=CCc1ccc(O)c(-c2cc(O[C@H]3CCc4cc(CC=C)cc(-c5cc(CC=C)ccc5O)c4O3)ccc2O)c1`, the outcome with Neutrophil [6] was Active. Besides, the half-inhibitory concentration (IC50) in experiment [3] is 2.25 µM. For the same compound, in the experiment on Neutrophil [4], the inhibition entry was “Dose-dependent effect”.

As to `C=CCc1ccc(O)c(-c2cc(CC=C)cc([C@H]3C[C@@](C)(O)CC[C@@H]3C(C)C)c2O)c1`, the IC50 in experiment [1] turned out to be 4.21 µM; in experiment [3], 2.16 µM. The inhibition result in the experiment on Neutrophil [2] and in the experiment on Neutrophil [4] was “Dose-dependent effect” each time.

As for `C=CCc1ccc(O)c(-c2cc(CC=C)cc([C@@H]3C=C(C)CC[C@H]3C(C)C)c2O)c1`, the IC50 turned out to be 10.8 µM in experiment [1] and 14.8 µM in experiment [3]. Besides, the inhibition result in the experiment with Neutrophil [2] and in the experiment with Neutrophil [4] was “Dose-dependent effect” in each case.

With `C=CCc1ccc(O)c(-c2cc(CC=C)cc([C@@H]3[C@@H](C(C)C)CC[C@@](C)(O)[C@@H]3O)c2O)c1`, the IC50 in experiment [1] was 15.1 µM; in experiment [3], 10.7 µM. Further, the inhibition entry with Neutrophil [2] and in the experiment with Neutrophil [4] was “Dose-dependent effect” each time.

In the case of `C=CCc1ccc(O)c(-c2ccc(OC)c(CC=C)c2)c1` [METHYLHONOKIOL], the half-maximal inhibitory concentration (IC50) in experiment [1] was determined as 14.3 µM; in experiment [3], 8.18 µM. The inhibition result in the experiment on Neutrophil [2] and in the experiment on Neutrophil [4] was “Dose-dependent effect” throughout.

As for `C=CCc1ccc(O)c(-c2cc(CC=C)cc(OC)c2O)c1`, the half-maximal inhibitory concentration (IC50) was found to be 5.48 µM in experiment [1] and 3.39 µM in experiment [3]. The inhibition result with Neutrophil [2] and with Neutrophil [4] was “Dose-dependent effect” each time.

As for `C=CCc1ccc(O)c(-c2ccc(O)c(OC)c2)c1`, the IC50 in experiment [1] worked out at 7.89 µM; in experiment [3], 18.2 µM. Also, the inhibition entry in the experiment on Neutrophil [2] and in the experiment with Neutrophil [4] was “Dose-dependent effect” throughout.

With `C=CCc1ccc(O)c(-c2cc(CC=C)cc(C=O)c2O)c1`, the IC50 in experiment [3] was determined as 0.63 µM. In the experiment with Neutrophil [4], the inhibition entry is “Dose-dependent effect”. Also, in the experiment on Neutrophil [7], the result was Active.

Turning to `C=CCc1ccc(O)c(-c2ccc(O[C@@H]3CCc4cc(CC=C)cc(-c5cc(CC=C)ccc5O)c4O3)cc2O)c1`, the results for the 50% inhibitory concentration (IC50) in experiment [1] and in experiment [3] were 19.3 µM and 3.81 µM, respectively. The inhibition result with Neutrophil [2] and in the experiment on Neutrophil [4] was “Dose-dependent effect” throughout.

`CNC(=O)c1cc(Oc2ccc(NC(=O)Nc3ccc(Cl)c(C(F)(F)F)c3)cc2)ccn1` [SORAFENIB]: the figures for the half-inhibitory concentration (IC50) in experiment [1] and in experiment [3] were 3.2 µM and 2 µM, respectively.

For `C=CCc1ccc(O)c(-c2cc(CC=C)cc3c2O[C@@H]2[C@H]3[C@@H](C(C)C)CC[C@@]2(C)O)c1`, the half-maximal inhibitory concentration (IC50) in experiment [1] worked out at 4.17 µM; in experiment [3] it was 2.59 µM. Moreover, the inhibition result with Neutrophil [2] and in the experiment on Neutrophil [4] was “Dose-dependent effect” each time.
